# Test results as given in ChEMBL document CHEMBL1255487, “Preclinical evaluation of the antifolate QN254, 5-chloro- N'6'-(2,5-dimethoxy-benzyl)-quinazoline-2,4,6-triamine, as an antimalarial drug candidate” (Antimicrob Agents Chemother, 2010).
# The source made the active and inactive calls. The rule behind the calls is not given here.
# What was measured:
# [1] = Half life in CD-1 mouse at 5 mg/kg, iv; assay type: ADME, organism-based; design: dose 5 mg/kg, route intravenous; conditions: in vivo
# In short: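 Mice dosed with 25 mg/kg p.o. as a 2.5 mg/ml suspension in 0.5% CMC, or with 5 mg/kg i.v. at 1 mg/ml in 10% NMP, 30% PEG 400 and 60% of 10% vitamin E-TPGS. Blood sampled at several time points. Plasma extracted with acidified acetonitrile (8:1) and quantified by LC-MS, LLOQ 12 ng/ml.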
# Plasmodium berghei [2] = assay: Antimalarial activity against Plasmodium berghei ANKA infected in NMRI mice (Mus musculus) assessed as mean survival time at 3 times 100 mg/kg, perorally; assay type: functional, organism-based; design: dose 100 mg/kg
# [3] = AUC (0 to 24 hrs) in NMRI mouse at 26.5 mg/kg, po; conditions: plasma
# Plasmodium berghei [4] = assay: Antimalarial activity against Plasmodium berghei ANKA infected in NMRI mice (Mus musculus) assessed as reduction in parasitemia at 3 times 30 mg/kg, perorally measured on day 3 postinfection; assay type: functional; design: scale not given: the % may be the effect or the level left; conditions: route oral
# In short: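 P. berghei ANKA given intravenously to groups of 5 female NMRI mice (20–22 g): 0.2 ml of 1 × 10^8 parasitized erythrocytes/ml from a donor mouse. Oral dosing in 0.5% carboxymethyl cellulose. Parasitemia counted by microscopy. Activity is the control-minus-treated parasitemia difference, expressed as percent of untreated controls.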
# [5] = AUC in Wistar rat at 25 mg/kg, po; assay type: ADME, organism-based; design: dose 25 mg/kg, route oral; conditions: plasma
# In short: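 Rats dosed with 25 mg/kg p.o. as a 2.5 mg/ml suspension in 0.5% CMC, or with 5 mg/kg i.v. at 1 mg/ml in 10% NMP, 30% PEG 400 and 60% of 10% vitamin E-TPGS. Plasma sampled over time, extracted with acidified acetonitrile (8:1) and quantified by LC-MS, LLOQ 12 ng/ml.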
smiles,measurement,setting,value
COc1ccc(OC)c(CNc2ccc3nc(N)nc(N)c3c2Cl)c1,half-life,[1],48 min
same,Activity,Plasmodium berghei [2],inactive
same,AUC(0-t) at 24 h,[3],17000 ng·h/mL
same,Activity,Plasmodium berghei [4],>99.99%
same,AUC,[5],67.3 µM·h
